Reference: ChEMBL document CHEMBL4007422 (J Med Chem, 2017)
pIC50, pKi: −log10 of the molar value. Activity calls are given as the source filed them. The calls are words filed in the database; no cut-off is given here.

Assays:
[1] = molecular target: 5-hydroxytryptamine receptor 7 (Rattus norvegicus) (UniProt P32305); test: Binding affinity to recombinant rat 5-HT7 receptor expressed in CHOK1 cells assessed as inhibition of 5-HT stimulated cAMP accumulation after 4 hrs by luciferase reporter gene assay; assay type: cell-based
[2] = Cmax in Wistar rat at 10 mg/kg, po by LC-MS/MS analysis; assay type: ADME, organism-based; design: dose 10 mg/kg, route oral; conditions: in vivo
[3] = Apparent volume of distribution in Wistar rat at 10 mg/kg, iv by LC-MS/MS analysis; assay type: ADME, organism-based; conditions: in vivo, read-out: Vz
[4] = Ratio of drug uptake in Wistar rat brain to plasma at 10 mg/kg, po by LC-MS/MS analysis; assay type: ADME, organism-based; conditions: read-out: BPR
Rattus norvegicus [5] = test: Reversal of time-induced amnesia in Wistar rat at 1 to 10 mg/kg, po administered 60 mins prior to testing measured for 3 mins by object recognition test; assay type: functional, organism-based
In short: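 Time-induced object recognition task in rats. Oral dosing at 1, 3 and 10 mg/kg given 60 min before the test; vehicle water for injection 1 mL/kg p.o.; n = 7−12/group. Exploration of novel versus familiar object compared by paired t-test.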

[6] = molecular target: D(3) dopamine receptor (Homo sapiens) (UniProt P35462); test: Inhibition of recombinant human dopamine D3 receptor expressed in CHOK1 cells at 1 uM by GTPgammaS binding assay; assay type: functional, cell-based
[7] = molecular target: Alpha-2C adrenergic receptor (Homo sapiens) (UniProt P18825); test: Inhibition of recombinant human adrenergic alpha 2C receptor expressed in CHOK1 cells at 1 uM; assay type: cell-based
[8] = molecular target: Alpha-2A adrenergic receptor (Homo sapiens, UniProt P08913); test: Displacement of [3H] MK-912 from human adrenergic alpha 2A receptor expressed in HT29 cells after 60 mins; assay type: cell-based
D(3) dopamine receptor = D(3) dopamine receptor (Rattus norvegicus, UniProt P19020); test: Displacement of [3H] 7-OH DPAT from recombinant rat dopamine D3 receptor expressed in CHO cells after 60 mins; assay type: cell-based
[9] = Apparent permeability of the compound in human Caco2 cells at 10 uM measured up to 120 mins by LC-MS/MS analysis; assay type: ADME, cell-based; conditions: Caco-2
In short: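 Permeability in Caco-2 intestinal epithelial monolayers, measured apical-to-basolateral and basolateral-to-apical; efflux ratio taken as Papp(B-A)/Papp(A-B).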

[10] = AUC (0 to t) in Beagle dog at 10 mg/kg, po; assay type: ADME, organism-based, Canis lupus familiaris; conditions: in vivo
[11] = Protein binding in rat plasma at 1 uM after 6 hrs by LC-MS/MS based rapid equilibrium dialysis method; assay type: ADME, cell-free; conditions: read-out: PPB
In short: (§1)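 Plasma protein binding in rat, dog and human plasma determined by equilibrium dialysis.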

[12] = Protein binding in dog plasma at 1 uM after 6 hrs by LC-MS/MS based rapid equilibrium dialysis method; assay type: ADME, cell-free, Canis lupus familiaris; conditions: read-out: PPB (converted); in short: as §1
[13] = Terminal half life in Beagle dog at 10 mg/kg, po; assay type: ADME, organism-based, Canis lupus familiaris; conditions: in vivo, read-out: beta t1/2 (converted)
In short: (§2)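 Beagle dogs received 10 mg/kg p.o. and 3 mg/kg i.v. in a pharmacokinetic study. From plasma exposure the authors derived AUC0-t, terminal half-life, intravenous clearance, volume of distribution and absolute oral bioavailability.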

[14] = Volume of distribution in Beagle dog at 3 mg/kg, iv or at 10 mg/kg, po; assay type: ADME, organism-based, Canis lupus familiaris; conditions: in vivo; in short: as §2
Cytochrome P450 2B6 [15] = molecular target: T1, Cytochrome P450 2B6 (Homo sapiens, UniProt P20813); test: Inhibition of CYP2B6 in human liver microsomes in presence of NADPH by LC-MS/MS analysis; assay type: ADME
In short: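 Pooled human liver microsomes. IC50 determined from isoform-specific marker activities for CYP1A2, 2A6, 2B6, 2C8, 2C9, 2C19 (mephenytoin hydroxylation) and 2E1.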

Cytochrome P450 2B6 [16] = molecular target: T1, Cytochrome P450 2B6; test: Induction of CYP2B6 activity in human hepatocytes at 0.01 to 1 uM preincubated for 3 days followed by substrate addition measured after 30 mins; assay type: ADME, cell-based; conditions: 0.5 h
In short: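 Plateable human hepatocytes exposed to 0.01, 0.1 and 1.0 μM. CYP1A2, CYP2B6 and CYP3A4 induction read as both mRNA expression and enzyme activity.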

Rattus norvegicus [17] = test: Cognitive enhancing effect in contextual fear conditioning rat model assessed as reversal of scopolamine-induced emotional memory deficits at 1 to 10 mg/kg, po administered for 1 hr followed by scopolamine challenge for 120 mins; assay type: functional, organism-based
Rattus norvegicus [18] = test: Increase in acetylcholine level in Wistar rat ventral hippocampus at 1 mg/kg, po after 6 hrs by LC-MS/MS based microdialysis method; assay type: functional, organism-based
In short: (§3)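 Male Wistar rats (240−300 g) fitted under isoflurane with a ventral hippocampal guide cannula (AP −5.2, ML +5.0, DV −3.8 mm from bregma). Probe (4 mm membrane) inserted 16 h before study. Perfusion with aCSF pH 7.2 at 1.5 μL/min, 2 h stabilization, five basal 20-min samples. Test agent given p.o.; donepezil and memantine (1 mg/kg s.c. each) given 30 min later in combination arms. Dialysates collected 6 h (4 h for combination), acetylcholine measured by LC-MS/MS, expressed as % of mean basal.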

Rattus norvegicus [19] = test: Increase in acetylcholine level in Wistar rat ventral hippocampus at 1 mg/kg, po in presence of 1 mg/kg of donepezil and memantine administered sc 30 mins post compound treatment measured after 4 hrs by LC-MS/MS based microdialysis method relative to control; assay type: functional; in short: as §3
Rattus norvegicus [20] = test: Increase in acetylcholine level in Wistar rat ventral hippocampus at 3 mg/kg, po in presence of 1 mg/kg of donepezil and memantine administered sc 30 mins post compound treatment measured after 4 hrs by LC-MS/MS based microdialysis method relative to control; assay type: functional; in short: as §3
[21] = Solubility of the compound in water; assay type: physicochemical; conditions: buffer
Salmonella typhimurium [22] = test: Mutagenicity in Salmonella typhimurium TA1537 in absence of metabolic activation; assay type: toxicity; conditions: salmonella enterica subsp. enterica serovar typhimurium
Salmonella typhimurium [23] = test: Mutagenicity in Salmonella typhimurium TA1535 in presence of metabolic activation; assay type: toxicity; conditions: salmonella enterica subsp. enterica serovar typhimurium
Salmonella typhimurium [24] = test: Mutagenicity in Salmonella typhimurium TA98 in presence of metabolic activation; assay type: toxicity; conditions: salmonella enterica subsp. enterica serovar typhimurium
Salmonella typhimurium [25] = test: Mutagenicity in Salmonella typhimurium TA98 in absence of metabolic activation; assay type: toxicity; conditions: salmonella enterica subsp. enterica serovar typhimurium
PBL = test: Nonclastogenic effect in human PBL by chromosomal aberration test; assay type: cell-based
Homo sapiens = test: Toxicity in healthy male and female human subjects administered as single ascending dose for 14 days; conditions: in vivo, 336 h

T1 sequence (P20813 whole entry, canonical isoform): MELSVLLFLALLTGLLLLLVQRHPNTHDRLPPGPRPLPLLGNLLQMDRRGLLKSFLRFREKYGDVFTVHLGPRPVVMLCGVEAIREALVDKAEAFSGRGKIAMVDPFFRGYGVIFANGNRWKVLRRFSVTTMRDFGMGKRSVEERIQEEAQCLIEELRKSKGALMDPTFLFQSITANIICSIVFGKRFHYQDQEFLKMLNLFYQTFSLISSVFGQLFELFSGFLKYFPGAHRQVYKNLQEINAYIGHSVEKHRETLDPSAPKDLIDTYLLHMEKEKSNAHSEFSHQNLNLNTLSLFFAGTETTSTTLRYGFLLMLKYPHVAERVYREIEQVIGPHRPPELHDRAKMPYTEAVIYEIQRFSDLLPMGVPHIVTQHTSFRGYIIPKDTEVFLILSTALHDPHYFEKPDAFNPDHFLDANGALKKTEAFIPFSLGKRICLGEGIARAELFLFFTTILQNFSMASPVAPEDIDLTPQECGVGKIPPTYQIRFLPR
Chain of D(3) dopamine receptor (P19020 whole entry): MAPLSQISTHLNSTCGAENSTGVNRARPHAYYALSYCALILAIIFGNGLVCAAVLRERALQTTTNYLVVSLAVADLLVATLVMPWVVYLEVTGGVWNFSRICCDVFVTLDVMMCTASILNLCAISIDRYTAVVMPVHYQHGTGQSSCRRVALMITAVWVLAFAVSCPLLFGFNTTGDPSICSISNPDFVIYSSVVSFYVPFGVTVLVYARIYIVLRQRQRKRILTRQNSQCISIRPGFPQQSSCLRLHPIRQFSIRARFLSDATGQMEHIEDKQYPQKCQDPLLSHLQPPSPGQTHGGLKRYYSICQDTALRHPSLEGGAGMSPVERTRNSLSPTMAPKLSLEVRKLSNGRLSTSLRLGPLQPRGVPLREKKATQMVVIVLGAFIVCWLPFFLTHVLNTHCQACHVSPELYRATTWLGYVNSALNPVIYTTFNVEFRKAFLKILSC
Chain of 5-hydroxytryptamine receptor 7 (Rattus norvegicus) (P32305 whole entry): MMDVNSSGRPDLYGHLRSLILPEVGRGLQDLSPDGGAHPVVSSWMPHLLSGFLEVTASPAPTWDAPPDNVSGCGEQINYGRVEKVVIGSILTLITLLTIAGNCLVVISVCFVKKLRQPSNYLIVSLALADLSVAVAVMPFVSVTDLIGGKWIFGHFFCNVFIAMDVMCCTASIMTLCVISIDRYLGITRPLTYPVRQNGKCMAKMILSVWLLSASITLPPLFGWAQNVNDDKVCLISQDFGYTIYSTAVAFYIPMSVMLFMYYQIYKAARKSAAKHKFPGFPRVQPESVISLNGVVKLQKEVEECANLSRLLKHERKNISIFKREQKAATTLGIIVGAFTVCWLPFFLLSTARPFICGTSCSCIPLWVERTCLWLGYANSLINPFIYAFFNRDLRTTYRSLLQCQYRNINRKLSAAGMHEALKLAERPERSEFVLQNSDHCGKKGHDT
Chain of Alpha-2C adrenergic receptor (Homo sapiens) (P18825 whole entry): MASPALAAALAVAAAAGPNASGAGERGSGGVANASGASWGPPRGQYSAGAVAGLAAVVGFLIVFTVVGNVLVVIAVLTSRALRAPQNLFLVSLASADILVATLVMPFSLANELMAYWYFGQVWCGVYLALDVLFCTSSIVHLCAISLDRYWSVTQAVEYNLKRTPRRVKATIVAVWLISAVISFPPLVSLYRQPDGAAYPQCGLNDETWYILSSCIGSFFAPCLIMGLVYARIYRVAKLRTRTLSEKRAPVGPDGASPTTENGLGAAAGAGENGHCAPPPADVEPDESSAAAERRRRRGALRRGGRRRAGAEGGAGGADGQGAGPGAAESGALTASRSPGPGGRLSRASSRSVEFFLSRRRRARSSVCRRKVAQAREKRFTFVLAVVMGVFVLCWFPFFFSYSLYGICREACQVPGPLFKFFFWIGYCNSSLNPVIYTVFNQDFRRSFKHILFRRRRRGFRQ
Chain of D(3) dopamine receptor (Homo sapiens) (P35462 whole entry): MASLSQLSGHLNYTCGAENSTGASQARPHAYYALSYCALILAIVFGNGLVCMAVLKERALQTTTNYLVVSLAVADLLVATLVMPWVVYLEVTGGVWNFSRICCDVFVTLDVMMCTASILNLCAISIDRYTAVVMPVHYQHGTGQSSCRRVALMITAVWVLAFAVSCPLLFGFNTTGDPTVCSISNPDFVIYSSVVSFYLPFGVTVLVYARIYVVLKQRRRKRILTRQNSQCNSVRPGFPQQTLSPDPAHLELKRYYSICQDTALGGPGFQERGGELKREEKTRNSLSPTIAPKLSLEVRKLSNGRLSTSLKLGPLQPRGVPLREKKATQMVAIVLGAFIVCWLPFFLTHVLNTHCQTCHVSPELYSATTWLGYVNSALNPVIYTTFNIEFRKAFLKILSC
Chain of Alpha-2A adrenergic receptor (P08913 whole entry): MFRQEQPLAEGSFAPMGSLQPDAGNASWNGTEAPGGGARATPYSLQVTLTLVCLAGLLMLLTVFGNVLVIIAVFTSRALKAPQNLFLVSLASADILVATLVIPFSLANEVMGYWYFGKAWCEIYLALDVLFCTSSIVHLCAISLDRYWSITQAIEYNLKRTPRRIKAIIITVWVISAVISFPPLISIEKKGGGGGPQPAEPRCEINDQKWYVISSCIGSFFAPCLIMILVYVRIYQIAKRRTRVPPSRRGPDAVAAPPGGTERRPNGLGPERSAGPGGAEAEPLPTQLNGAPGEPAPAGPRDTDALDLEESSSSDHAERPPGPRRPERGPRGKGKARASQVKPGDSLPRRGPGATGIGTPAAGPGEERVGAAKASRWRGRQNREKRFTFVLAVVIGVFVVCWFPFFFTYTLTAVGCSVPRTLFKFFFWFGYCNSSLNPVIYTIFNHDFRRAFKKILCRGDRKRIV

Activity [1]: inactive
Cmax [2]: 272 ng/mL
Vd [3]: 4.41 L/kg
Kp [4]: 1.48
inhibition [6]: > 50%
inhibition [7]: > 50%
pKi [8]: 5.59
pKi (D(3) dopamine receptor): 6.21
Papp at 2 h, 10 µM [9]: 19.6 ×10⁻⁶ cm/s
AUC(0-t) [10]: 1360 ng·h/mL
fraction unbound at 6 h, 1 µM [11]: 0.01
fraction unbound at 6 h, 1 µM [12]: 0.014
half-life [13]: 3.5 h
Vd [14]: 7.5 L/kg
pIC50 (Cytochrome P450 2B6 [15]): < 5.00
Activity (Cytochrome P450 2B6 [16]): Not Active
solubility [21]: 1200 mg/mL
SMILES: COc1ccc2c(c1)c(CN1CCN(C)CC1)cn2S(=O)(=O)c1ccccc1Br.CS(=O)(=O)O.O
Activity (Rattus norvegicus [5]): Active
Activity (Rattus norvegicus [17]): Active
Activity (Rattus norvegicus [18]): inactive
Activity (Rattus norvegicus [19]): 1383%
Activity (Rattus norvegicus [20]): 2136%
Activity (Salmonella typhimurium [22]): Non-Toxic
Activity (Salmonella typhimurium [23]): Non-Toxic
Activity (Salmonella typhimurium [24]): Non-Toxic
Activity (Salmonella typhimurium [25]): Non-Toxic
Activity (PBL): Non-Toxic
Activity (Homo sapiens): Non-Toxic
